The target in one test is Translocator protein (Rattus norvegicus, UniProt P16257). As to the kind of experiment: Inhibition of [3H]PK11195 binding to TSPO in rat kidney mitochondrial membranes. The class given is cell membranes.
The species named for a further test is Rattus norvegicus. The experiment in a line: Inhibition of [3H]flumazenil binding to benzodiazepine receptor in rat cerebral cortex membranes at 10 uM incubated for 90 mins. The class given is cell membranes. The settings on record: Membrane. The method, boiled down:
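Crude rat cerebral cortex membrane fraction from differential centrifugation, washed to remove endogenous GABA. Incubated with 0.4 nM [3H]Ro15-1788 (flumazenil) for 90 min at 0 °C in 50 mM Tris-citrate, pH 7.4. Test compound at 10 μM; result given as percent inhibition of binding.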

Translocator protein, sequence (P16257 whole entry, looked up): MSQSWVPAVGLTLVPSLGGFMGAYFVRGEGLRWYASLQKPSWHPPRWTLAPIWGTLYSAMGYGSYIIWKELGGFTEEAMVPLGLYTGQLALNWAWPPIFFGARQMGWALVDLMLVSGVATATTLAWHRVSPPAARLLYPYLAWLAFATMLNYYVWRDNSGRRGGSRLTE

`CCCN(CCC)C(=O)C(=O)c1c(-c2ccc(-c3ccccc3)cc2)[nH]c2ccccc12` came in with a Ki on Translocator protein of 0.53 nM. The molecule also returned an inhibition in the test listed under Rattus norvegicus of 0%.

As to `CCN(Cc1ccccc1)C(=O)C(=O)c1c(-c2ccc3ccccc3c2)[nH]c2ccccc12`, affinity on Translocator protein was put at a Ki of 0.51 nM. This molecule registered an inhibition in the test filed under Rattus norvegicus of 0%.

Molecule `CCCCN(CCCC)C(=O)C(=O)c1c(-c2ccc(-c3ccccc3)cc2)[nH]c2ccccc12` came in with a Ki at Translocator protein of 5.5 nM. This molecule showed an inhibition in the test filed under Rattus norvegicus of 0%.

The molecule `CCCN(CCC)C(=O)C(=O)c1c(-c2ccc(O)cc2)[nH]c2ccccc12` displayed a Ki on Translocator protein of 16.1 nM. In the test filed under Rattus norvegicus, this molecule returned an inhibition of 0%.

Take `CCCN(CCC)C(=O)C(=O)c1c(-c2ccc(N)cc2)[nH]c2ccccc12`: the Ki on Translocator protein came out at 44.4 nM. The same molecule showed an inhibition in the test listed under Rattus norvegicus of 0%.

Regarding `CCCCCCN(CCCCCC)C(=O)C(=O)c1c(-c2ccc(C(=O)OC)cc2)[nH]c2ccccc12`, the Ki on Translocator protein was found to be 3.3 nM. Besides, the inhibition in the test listed under Rattus norvegicus turned out to be 0%.

In the case of `CCCCCCN(CCCCCC)C(=O)C(=O)c1c(-c2ccc(N)cc2)[nH]c2ccccc12`, affinity on Translocator protein was put at a Ki of 4.2 nM. In the test filed under Rattus norvegicus, the inhibition was found to be 0%.

Take `CCCCN(CCCC)C(=O)C(=O)c1c(-c2ccc(C(=O)OC)cc2)[nH]c2ccccc12`: affinity at Translocator protein was put at a Ki of 2.7 nM. Moreover, in the test filed under Rattus norvegicus, the inhibition came out at 0%.

For the molecule `CCC(C)N(C)C(=O)c1cc2ccccc2c(-c2ccccc2Cl)n1` (configuration not stated), the inhibition in the test filed under Rattus norvegicus came out at 0%.

Molecule `CCCCN(CCCC)C(=O)C(=O)c1c(-c2ccc(C(=O)O)cc2)[nH]c2ccccc12` displayed a Ki at Translocator protein of 406 nM. This molecule also had an inhibition in the test listed under Rattus norvegicus of 0%.

`CCCCCCN(CCCCCC)C(=O)C(=O)c1c(-c2ccsc2)[nH]c2ccccc12`: the affinity at Translocator protein, expressed as Ki, was 0.89 nM. The inhibition in the test filed under Rattus norvegicus amounted to 0%.

`CCCCCCN(CCCCCC)C(=O)C(=O)c1c(-c2ccc3ccccc3c2)[nH]c2ccccc12`: on Translocator protein, the Ki came to 0.52 nM. The molecule also had an inhibition in the test listed under Rattus norvegicus of 0%.

With `CCCCN(CCCC)C(=O)C(=O)c1c(-c2ccc(O)cc2)[nH]c2ccccc12`, the Ki on Translocator protein was 25.7 nM. In addition, in the test filed under Rattus norvegicus, the inhibition is 0%.

Regarding `CCCCN(CCCC)C(=O)C(=O)c1c(-c2ccc(N)cc2)[nH]c2ccccc12`, the Ki on Translocator protein came out at 133 nM. In addition, the inhibition in the test listed under Rattus norvegicus was 0%.

With `CCCCN(CCCC)C(=O)C(=O)c1c(-c2ccsc2)[nH]c2ccccc12`, the Ki on Translocator protein was 2.8 nM. In the test listed under Rattus norvegicus, this molecule came in with an inhibition of 0%.

Regarding `CCCN(CCC)C(=O)C(=O)c1c(-c2ccc3ccccc3c2)[nH]c2ccccc12`, the inhibition in the test listed under Rattus norvegicus was found to be 0%.

`CCCN(CCC)C(=O)C(=O)c1c(-c2ccsc2)[nH]c2ccccc12` displayed a Ki on Translocator protein of 1.2 nM. The same molecule registered an inhibition in the test listed under Rattus norvegicus of 0%.

Take `CCCN(CCC)C(=O)C(=O)c1c(-c2ccc(C(=O)O)cc2)[nH]c2ccccc12`: on Translocator protein, the affinity, expressed as Ki, was 343 nM. This molecule also showed an inhibition in the test listed under Rattus norvegicus of 0%.

As for `CCCCN(CCCC)C(=O)C(=O)c1c(-c2ccc(OC)cc2)[nH]c2ccccc12`, at Translocator protein, the affinity, expressed as Ki, was 20.3 nM. The same molecule registered an inhibition in the test listed under Rattus norvegicus of 0%.

In the case of `CCCCCN(C)C(=O)C(=O)c1c(-c2ccc3ccccc3c2)[nH]c2ccccc12`, on Translocator protein, the Ki is 0.37 nM. Besides, the inhibition in the test filed under Rattus norvegicus was 0%.

With `CCCCN(CC)C(=O)C(=O)c1c(-c2ccc3ccccc3c2)[nH]c2ccccc12`, the Ki on Translocator protein was 0.51 nM. The inhibition in the test listed under Rattus norvegicus amounted to 0%.

Consider `CCCCN(CCCC)C(=O)C(=O)c1c(-c2ccc3ccccc3c2)[nH]c2ccccc12`, for which, at Translocator protein, the Ki came to 0.54 nM. Besides, the inhibition in the test filed under Rattus norvegicus came out at 0%.

For the molecule `CCCN(CCC)C(=O)C(=O)c1c(-c2ccc(OC)cc2)[nH]c2ccccc12`, on Translocator protein, the affinity, expressed as Ki, was 5.8 nM. The same molecule showed an inhibition in the test listed under Rattus norvegicus of 0%.

As to `CCCCCCN(CCCCCC)C(=O)C(=O)c1c(-c2ccc(OC)cc2)[nH]c2ccccc12`, the affinity on Translocator protein, expressed as Ki, was 4 nM. The inhibition in the test filed under Rattus norvegicus was determined as 0%.

For `CCCN(CCC)C(=O)C(=O)c1c(-c2ccc(C(=O)OC)cc2)[nH]c2ccccc12`, the inhibitory constant (Ki) on Translocator protein is 3.1 nM. The molecule further displayed an inhibition in the test listed under Rattus norvegicus of 0%.

In turn, `CCCCCCN(CCCCCC)C(=O)C(=O)c1c(-c2ccc(C(=O)O)cc2)[nH]c2ccccc12` yielded a Ki at Translocator protein of 184 nM. The same molecule registered an inhibition in the test listed under Rattus norvegicus of 0%.

`CCCCCCN(CCCCCC)C(=O)C(=O)c1c(-c2ccc(O)cc2)[nH]c2ccccc12` showed a Ki on Translocator protein of 6.3 nM. This molecule also yielded an inhibition in the test filed under Rattus norvegicus of 0%.

The molecule `CCCCCCN(CCCCCC)C(=O)C(=O)c1c(-c2ccc(-c3ccccc3)cc2)[nH]c2ccccc12` returned a Ki on Translocator protein of 1.8 nM. Also, the inhibition in the test filed under Rattus norvegicus worked out at 0%.

In the test filed under Rattus norvegicus, `CN1C(=O)CN=C(c2ccc(Cl)cc2)c2cc(Cl)ccc21` had an inhibition of 0%.

For the molecule `CCCCN(C)C(=O)C(=O)c1c(-c2ccc3ccccc3c2)[nH]c2ccccc12`, on Translocator protein, the Ki worked out at 0.56 nM. In addition, the inhibition in the test listed under Rattus norvegicus came out at 0%.

The values above are taken from ChEMBL document CHEMBL3596088, “Deepening the Topology of the Translocator Protein Binding Site by Novel N,N-Dialkyl-2-arylindol-3-ylglyoxylamides” (J Med Chem, 2015).
